From ChEMBL document CHEMBL4610084, “Antibacterial and ATP Synthesis Modulating Compounds from Salvia tingitana” (2020)

Columns and labels:
Assay type in all cases: functional
[1] = system: Enterococcus faecalis; assay: Antibacterial activity against Vancomycin resistant Enterococcus faecalis MB19 after 24 hrs by microdilution assay; conditions: MB19, 24 h
Procedure, shortened: (§1)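 Broth microdilution MIC, run as in an earlier cited report. Strains are clinical isolates identified by standard methods and MALDI-TOF; E. faecalis MB19 and MB51 are Ligurian seawater isolates. Highest concentration tested was 128 μg/mL. MICs are given in μg/mL and μM, with oxacillin and vancomycin as reference antibiotics.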

[2] = system: Staphylococcus hominis; assay: Antibacterial activity against Methicillin-resistant Staphylococcus hominis MB124 after 24 hrs by microdilution assay; conditions: MB124, 24 h; procedure, shortened: as §1
[3] = system: Staphylococcus simulans; assay: Antibacterial activity against Staphylococcus simulans MB94 after 24 hrs by microdilution assay; conditions: MB94, 24 h
Procedure, shortened: (§2)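 Broth microdilution MIC against clinical or seawater-isolated strains (identified by standard procedures and MALDI-TOF), with compound solutions and testing as in earlier work. MIC reported in μg/mL and μM.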

[4] = system: Staphylococcus aureus; assay: Antibacterial activity against Methicillin-resistant Staphylococcus aureus MB18 after 24 hrs by microdilution assay; conditions: MB18, 24 h; procedure, shortened: as §1
[5] = system: Enterococcus gallinarum; assay: Antibacterial activity against Vancomycin resistant Enterococcus gallinarum MB111 after 24 hrs by microdilution assay; conditions: MB111, 24 h; procedure, shortened: as §1
[6] = system: Staphylococcus epidermidis; assay: Antibacterial activity against Methicillin-resistant Staphylococcus epidermidis MB165 after 24 hrs by microdilution assay; conditions: MB165, 24 h; procedure, shortened: as §1
[7] = system: Staphylococcus lugdunensis; assay: Antibacterial activity against Staphylococcus lugdunensis MB96 after 24 hrs by microdilution assay; conditions: MB96, 24 h; procedure, shortened: as §2
[8] = system: Enterococcus casseliflavus; assay: Antibacterial activity against Vancomycin resistant Enterococcus casseliflavus MB159 after 24 hrs by microdilution assay; conditions: MB159, 24 h; procedure, shortened: as §1
[9] = system: Enterococcus faecalis; assay: Antibacterial activity against Enterococcus faecalis MB76 after 24 hrs by microdilution assay; conditions: MB76, 24 h; procedure, shortened: as §1
[10] = system: Staphylococcus haemolyticus; assay: Antibacterial activity against Methicillin-resistant Staphylococcus haemolyticus MB115 after 24 hrs by microdilution assay; conditions: MB115, 24 h; procedure, shortened: as §1
[11] = system: Staphylococcus saprophyticus; assay: Antibacterial activity against Staphylococcus saprophyticus MB41 after 24 hrs by microdilution assay; conditions: MB41, 24 h; procedure, shortened: as §2
[12] = system: Staphylococcus epidermidis; assay: Antibacterial activity against Methicillin-resistant Staphylococcus epidermidis MB169 after 24 hrs by microdilution assay; conditions: MB169, 24 h; procedure, shortened: as §1
[13] = system: Enterococcus faecalis; assay: Antibacterial activity against Vancomycin resistant Enterococcus faecalis MB1 after 24 hrs by microdilution assay; conditions: MB1, 24 h; procedure, shortened: as §1
[14] = system: Staphylococcus aureus; assay: Antibacterial activity against Methicillin-resistant Staphylococcus aureus MB188 after 24 hrs by microdilution assay; conditions: MB188, 24 h; procedure, shortened: as §1
[15] = system: Enterococcus faecalis; assay: Antibacterial activity against Vancomycin resistant Enterococcus faecalis MB51 after 24 hrs by microdilution assay; conditions: MB51, 24 h; procedure, shortened: as §1
[16] = system: Staphylococcus capitis; assay: Antibacterial activity against Methicillin-resistant Staphylococcus capitis MB71 after 24 hrs by microdilution assay; conditions: MB71, 24 h; procedure, shortened: as §1
[17] = system: Enterococcus avium; assay: Antibacterial activity against Enterococcus avium MB119 after 24 hrs by microdilution assay; conditions: MB119, 24 h; procedure, shortened: as §2
[18] = system: Enterococcus faecium; assay: Antibacterial activity against Enterococcus faecium MB2 after 24 hrs by microdilution assay; conditions: MB2, 24 h; procedure, shortened: as §2
[19] = system: Enterococcus faecium; assay: Antibacterial activity against Enterococcus faecium MB152 after 24 hrs by microdilution assay; conditions: MB152, 24 h; procedure, shortened: as §2
[20] = system: Enterococcus durans; assay: Antibacterial activity against Enterococcus durans MB113 after 24 hrs by microdilution assay; conditions: MB113, 24 h; procedure, shortened: as §2
[21] = system: Enterococcus faecium; assay: Antibacterial activity against Enterococcus faecium MB3 after 24 hrs by microdilution assay; conditions: MB3, 24 h; procedure, shortened: as §2
[22] = system: Staphylococcus warneri; assay: Antibacterial activity against Methicillin-resistant Staphylococcus warneri MB74 after 24 hrs by microdilution assay; conditions: MB74, 24 h; procedure, shortened: as §1

Structure (SMILES)	MIC [1]	MIC [2]	MIC [3]	MIC [4]	MIC [5]	MIC [6]	MIC [7]	MIC [8]	MIC [9]	MIC [10]	MIC [11]	MIC [12]	MIC [13]	MIC [14]	MIC [15]	MIC [16]	MIC [17]	MIC [18]	MIC [19]	MIC [20]	further results
COC1O[C@H]2C[C@@](C)(O)[C@H](CC/C(C)=C/[C@H](O)[C@H]3OC(=O)C=C3C)[C@@]3(C)CCC[C@]1(C)[C@H]23 (some centres undefined)	286 µM	286 µM	> 128 µg/mL	286 µM	143 µM	> 128 µg/mL	> 128 µg/mL	286 µM	143 µM	> 128 µg/mL	286 µM	286 µM	143 µM	> 128 µg/mL	143 µM	286 µM	143 µM	286 µM	286 µM	> 128 µg/mL	MIC [21]: 143 µM; MIC [22]: > 128 µg/mL
COC1O[C@H]2C[C@@](C)(O)[C@H](CC/C(C)=C/CC3OC(=O)C=C3C)[C@@]3(C)CCC[C@]1(C)[C@H]23 (some centres undefined)	148 µM	148 µM	296 µM	296 µM	296 µM	148 µM	296 µM	148 µM	296 µM	296 µM	296 µM	148 µM	296 µM	296 µM	296 µM	74.1 µM	296 µM	296 µM	148 µM	296 µM	MIC [21]: 296 µM; MIC [22]: 148 µM
COC(=O)[C@]1(C)CCC[C@@]2(C)[C@H]1[C@@H](O)C[C@@](C)(O)[C@@H]2CC/C(C)=C/[C@H](O)[C@H]1OC(=O)C=C1C	276 µM	138 µM	> 128 µg/mL	276 µM	276 µM	276 µM	> 128 µg/mL	276 µM	276 µM	276 µM	> 128 µg/mL	> 128 µg/mL	138 µM	> 128 µg/mL	138 µM	276 µM	138 µM	276 µM	138 µM	138 µM	MIC [21]: 276 µM; MIC [22]: 138 µM
CC1=CC(=O)OC1C/C=C(\C)CC[C@@H]1[C@@]2(C)CCC[C@@](C)(CO)[C@@H]2CC[C@@]1(C)O (some centres undefined)	79.2 µM	317 µM	> 128 µg/mL	317 µM	158 µM	317 µM	> 128 µg/mL	158 µM	158 µM	> 128 µg/mL	317 µM	> 128 µg/mL	317 µM	> 128 µg/mL	158 µM	317 µM	158 µM	317 µM	158 µM	> 128 µg/mL	MIC [21]: 317 µM; MIC [22]: 317 µM
CC1(C)CCC[C@]2(C)[C@@H](CC[C@](C)(O)[C@H]3CO3)[C@](C)(O)CC[C@@H]12	198 µM	395 µM	395 µM	395 µM	99 µM	395 µM	198 µM	198 µM	198 µM	395 µM	395 µM	395 µM	99 µM	395 µM	99 µM	395 µM	99 µM	198 µM	198 µM	198 µM	MIC [21]: 99 µM; MIC [22]: 198 µM
CN[C@H](CC(C)C)C(=O)N[C@H]1C(=O)N[C@@H](CC(N)=O)C(=O)N[C@H]2C(=O)N[C@H]3C(=O)N[C@H](C(=O)N[C@H](C(=O)O)c4cc(O)cc(O)c4-c4cc3ccc4O)[C@H](O)c3ccc(c(Cl)c3)Oc3cc2cc(c3O[C@@H]2O[C@H](CO)[C@@H](O)[C@H](O)[C@H]2O[C@H]2C[C@](C)(N)[C@H](O)[C@H](C)O2)Oc2ccc(cc2Cl)[C@H]1O [VANCOMYCIN]	22.1 µM	–	–	–	11 µM	–	–	2.76 µM	88.3 µM	–	–	–	22.1 µM	–	44.2 µM	–	0.69 µM	1.38 µM	177 µM	0.69 µM	MIC [21]: 88.3 µM
COC(=O)[C@]1(C)CCC[C@@]2(C)[C@H]1CC[C@@](C)(O)[C@@H]2CC/C(C)=C/[C@H](O)[C@H]1OC(=O)C=C1C	143 µM	286 µM	> 128 µg/mL	286 µM	143 µM	> 128 µg/mL	286 µM	143 µM	143 µM	> 128 µg/mL	286 µM	286 µM	143 µM	> 128 µg/mL	286 µM	286 µM	286 µM	286 µM	286 µM	286 µM	MIC [21]: 143 µM; MIC [22]: 143 µM
CC1=CC(=O)O[C@@H]1C/C=C(\C)CC[C@@H]1[C@@]2(C)CCC[C@@]3(C)C(O)O[C@@H](C[C@@]1(C)O)[C@H]23 (some centres undefined)	> 128 µg/mL	> 128 µg/mL	> 128 µg/mL	> 128 µg/mL	> 128 µg/mL	> 128 µg/mL	> 128 µg/mL	> 128 µg/mL	> 128 µg/mL	> 128 µg/mL	> 128 µg/mL	> 128 µg/mL	> 128 µg/mL	> 128 µg/mL	> 128 µg/mL	> 128 µg/mL	> 128 µg/mL	> 128 µg/mL	> 128 µg/mL	> 128 µg/mL	MIC [21]: > 128 µg/mL; MIC [22]: > 128 µg/mL
COc1ccc(-c2cc(=O)c3c(OC)c(OC)c(OC)cc3o2)cc1OC [SINENSETIN]	344 µM	344 µM	> 128 µg/mL	> 128 µg/mL	172 µM	> 128 µg/mL	> 128 µg/mL	172 µM	344 µM	> 128 µg/mL	> 128 µg/mL	344 µM	86 µM	344 µM	172 µM	344 µM	344 µM	344 µM	172 µM	344 µM	MIC [21]: 344 µM; MIC [22]: 344 µM
COc1ccc(-c2cc(=O)c3c(O)c(OC)c(OC)cc3o2)cc1O [EUPATORIN]	186 µM	> 128 µg/mL	> 128 µg/mL	> 128 µg/mL	186 µM	> 128 µg/mL	> 128 µg/mL	372 µM	186 µM	> 128 µg/mL	> 128 µg/mL	> 128 µg/mL	186 µM	> 128 µg/mL	372 µM	> 128 µg/mL	186 µM	372 µM	372 µM	> 128 µg/mL	MIC [21]: > 128 µg/mL; MIC [22]: > 128 µg/mL
COc1cc2oc(-c3ccc(O)cc3)cc(=O)c2c(O)c1OC [CIRSIMARITIN]	407 µM	> 128 µg/mL	> 128 µg/mL	> 128 µg/mL	102 µM	> 128 µg/mL	407 µM	407 µM	407 µM	> 128 µg/mL	> 128 µg/mL	> 128 µg/mL	204 µM	> 128 µg/mL	407 µM	407 µM	204 µM	407 µM	407 µM	407 µM	MIC [21]: 204 µM; MIC [22]: > 128 µg/mL
Cc1onc(-c2ccccc2)c1C(=O)N[C@@H]1C(=O)N2[C@@H]1SC(C)(C)[C@@H]2C(=O)O [OXACILLIN]	–	39.9 µM	0.62 µM	638 µM	–	638 µM	1.25 µM	–	–	39.9 µM	2.49 µM	638 µM	–	1280 µM	–	638 µM	–	–	–	–	MIC [22]: 319 µM
COc1ccc(-c2cc(=O)c3c(OC)c(OC)c(OC)cc3o2)cc1	195 µM	390 µM	> 128 µg/mL	390 µM	195 µM	> 128 µg/mL	> 128 µg/mL	390 µM	390 µM	> 128 µg/mL	> 128 µg/mL	390 µM	195 µM	> 128 µg/mL	390 µM	390 µM	390 µM	390 µM	195 µM	195 µM	MIC [21]: 195 µM; MIC [22]: 390 µM
